Calls of active or inactive are those of the source. The rule behind the calls is not given here.
Legend:
Mus musculus [1] = assay: Neurotoxicity in mouse at 300 mg/kg, ip after 0.5 hrs by rotarod test; format: toxicity, organism-based; set-up: dose 300 mg/kg, route intraperitoneal; details: in vivo
Method in brief: (§1)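 Mice dosed i.p. at 30, 100 and 300 mg/kg in PEG 400 were examined 0.5 and 4 h later on a rotorod. Animals were pre-trained on a 3.2 cm rod turning at 6 rpm. Neurotoxicity meant failing to keep equilibrium for at least 1 min in each of three trials. The value is the minimum dose affecting half or more of the animals.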

Mus musculus [2] = assay: Anticonvulsant activity in mouse assessed as inhibition of maximal electroshock-induced seizures at 300 mg/kg, ip after 0.5 hrs; format: functional, organism-based; set-up: dose 300 mg/kg
Method in brief: (§2)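 Male albino mice (CF-1 or Swiss, 18–25 g) received compound suspended in polyethylene glycol 400, i.p., 0.01 ml/g, at 30, 100 and 300 mg/kg. Maximal electroshock and subcutaneous pentylenetetrazole seizure tests were run at 0.5 and 4 h by a previously reported procedure.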

Mus musculus [3] = assay: Anticonvulsant activity in mouse assessed as inhibition of pentylenetetrazole-induced seizure at 300 mg/kg, ip after 4 hrs; format: functional, organism-based; set-up: dose 300 mg/kg; method in brief: as §2
Mus musculus [4] = assay: Sedative-hypnotic effect in mouse assessed as decrease locomotor activity score at 100 mg/kg, ip after 1 hr by actophotometer; format: functional; details: route intraperitoneal
Method in brief: (§3)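 Locomotor activity in mice was read as a digital photocell score on an actophotometer. Baseline was taken 24 h before treatment, then at 30 min and 1 h after 100 mg/kg i.p. Controls received PEG 400. Percent decrease was calculated from the 1 h values. Results are mean ± SEM of six mice, compared with Student's t test.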

Mus musculus [5] = assay: Sedative-hypnotic effect in mouse assessed as decrease locomotor activity score at 100 mg/kg, ip after 0.5 hrs by actophotometer; format: functional; details: route intraperitoneal; method in brief: as §3
Mus musculus [6] = assay: Sedative-hypnotic effect in mouse assessed as inhibition of locomotor activity at 100 mg/kg, ip by actophotometer; format: functional; details: route intraperitoneal; method in brief: as §3
Mus musculus [7] = assay: Anticonvulsant activity in ip dosed mouse assessed as inhibition of pentylenetetrazole-induced seizure after 0.5 hrs; format: functional; method in brief: as §2
Mus musculus [8] = assay: Anticonvulsant activity in mouse assessed as inhibition of maximal electroshock-induced seizures at 300 mg/kg, ip after 4 hrs; format: functional, organism-based; set-up: dose 300 mg/kg; method in brief: as §2
Mus musculus [9] = assay: Neurotoxicity in mouse at 300 mg/kg, ip after 4 hrs by rotarod test; format: toxicity, organism-based; set-up: dose 300 mg/kg, route intraperitoneal; details: in vivo; method in brief: as §1
Mus musculus [10] = assay: Neurotoxicity in mouse assessed as loss of righting reflux at 100 mg/kg, ip after 0.5 hrs; format: toxicity, organism-based; set-up: dose 100 mg/kg, route intraperitoneal; details: in vivo
Mus musculus [11] = assay: Anticonvulsant activity in mouse assessed as inhibition of pentylenetetrazole-induced seizure at 300 mg/kg, ip after 0.5 hrs; format: functional, organism-based; set-up: dose 300 mg/kg; method in brief: as §2
Mus musculus [12] = assay: Anticonvulsant activity in ip dosed mouse assessed as inhibition of pentylenetetrazole-induced seizure after 4 hrs; format: functional; method in brief: as §2
Mus musculus [13] = assay: Anticonvulsant activity in ip dosed mouse assessed as inhibition of maximal electroshock-induced seizures after 4 hrs; format: functional; method in brief: as §2
Mus musculus [14] = assay: Neurotoxicity in ip dosed mouse after 4 hrs by rotarod test; format: toxicity, organism-based; details: in vivo; method in brief: as §1
Mus musculus [15] = assay: Neurotoxicity in ip dosed mouse after 0.5 hrs by rotarod test; format: toxicity, organism-based; details: in vivo; method in brief: as §1
Rattus norvegicus = assay: Antidepressant activity in Wistar rat assessed as increase in immobility time at 30 mg/kg, ip after 30 mins by forced-swimming test; format: functional; details: route intraperitoneal
Mus musculus [16] = assay: Anticonvulsant activity in ip dosed mouse assessed as inhibition of maximal electroshock-induced seizures after 0.5 hrs; format: functional; method in brief: as §2
Mus musculus [17] = assay: Neurotoxicity in mouse at 100 mg/kg, ip after 1 hr by rotarod test; format: toxicity, organism-based; set-up: dose 100 mg/kg, route intraperitoneal; details: in vivo
Mus musculus [18] = assay: Neurotoxicity in mouse at 100 mg/kg, ip after 0.25 hrs by rotarod test; format: toxicity, organism-based; set-up: dose 100 mg/kg, route intraperitoneal; details: in vivo
Mus musculus [19] = assay: Sedative-hypnotic effect in mouse assessed as decrease locomotor activity score at 25 mg/kg, po after 0.5 hrs by actophotometer; format: functional
Mus musculus [20] = assay: Sedative-hypnotic effect in mouse assessed as decrease locomotor activity score at 25 mg/kg, po after 1 hr by actophotometer; format: functional
Mus musculus [21] = assay: Sedative-hypnotic effect in mouse assessed as inhibition of locomotor activity at 25 mg/kg, po by actophotometer; format: functional
Mus musculus [22] = assay: Toxicity in mouse at 300 mg/kg, ip; format: organism-based; set-up: dose 300 mg/kg, route intraperitoneal; details: in vivo

## COc1ccc(/C=C/c2nc3ccccc3c(=O)n2-c2nnc(-c3ccc(C)cc3)s2)cc1
Mus musculus [1]
  Activity: Not Active
Mus musculus [2]
  Activity: inactive
Mus musculus [3]
  Activity: inactive
Mus musculus [4]
  Activity: 142.19
Mus musculus [5]
  Activity: 315.46
Mus musculus [6]
  inhibition in vivo at 100 mg/kg: 64%
Mus musculus [7]
  Activity: 300 mg/kg
Mus musculus [8]
  Activity: inactive
Mus musculus [9]
  Activity: Not Active

## COc1ccc(/C=C/c2nc3ccccc3c(=O)n2-c2nnc(-c3ccccc3)s2)cc1
Mus musculus [2]
  Activity: inactive
Mus musculus [3]
  Activity: inactive
Mus musculus [10]
  Activity: Toxic
Mus musculus [4]
  Activity: 210.24
Mus musculus [5]
  Activity: 419.24
Mus musculus [6]
  inhibition in vivo at 100 mg/kg: 55%
Mus musculus [8]
  Activity: inactive
Mus musculus [11]
  Activity: inactive
Mus musculus [9]
  Activity: Not Active

## CCCC(CCC)C(=O)[O-].[Na+] [VALPROATE SODIUM]
Mus musculus [1]
  Activity: Not Active
Mus musculus [2]
  Activity: inactive
Mus musculus [3]
  Activity: inactive
Mus musculus [7]
  Activity: 300 mg/kg
Mus musculus [8]
  Activity: inactive
Mus musculus [9]
  Activity: Not Active

## COc1ccc(/C=C/c2nc3ccccc3c(=O)n2-c2nnc(-c3ccc(Cl)cc3)s2)cc1
Mus musculus [12]
  Activity: 300 mg/kg
Mus musculus [1]
  Activity: Not Active
Mus musculus [2]
  Activity: inactive
Mus musculus [4]
  Activity: 155.31
Mus musculus [5]
  Activity: 306.98
Mus musculus [6]
  inhibition in vivo at 100 mg/kg: 62%
Mus musculus [9]
  Activity: Not Active
Mus musculus [13]
  Activity: 300 mg/kg

## NC(=O)N1c2ccccc2C=Cc2ccccc21 [CARBAMAZEPINE]
Mus musculus [12]
  Activity: 300 mg/kg
Mus musculus [14]
  Activity: 300 mg/kg
Mus musculus [7]
  Activity: 100 mg/kg
Mus musculus [15]
  Activity: 100 mg/kg
Rattus norvegicus
  Activity: 240.3 s
Mus musculus [13]
  Activity: 100 mg/kg
Mus musculus [16]
  Activity: 30 mg/kg

## O=c1c2ccccc2nc(/C=C/c2ccccc2)n1-c1nnc(-c2cccc(Cl)c2)s1
Mus musculus [2]
  Activity: inactive
Mus musculus [3]
  Activity: inactive
Mus musculus [4]
  Activity: 165.52
Mus musculus [5]
  Activity: 319.57
Mus musculus [17]
  Activity: Toxic
Mus musculus [18]
  Activity: Toxic
Mus musculus [6]
  inhibition in vivo at 100 mg/kg: 63%
Mus musculus [11]
  Activity: inactive
Mus musculus [15]
  Activity: 300 mg/kg
Mus musculus [9]
  Activity: Not Active
Mus musculus [13]
  Activity: 100 mg/kg

## COc1ccc(/C=C/c2nc3ccccc3c(=O)n2-c2nnc(-c3ccc(OC)cc3)s2)cc1
Mus musculus [2]
  Activity: inactive
Mus musculus [3]
  Activity: inactive
Mus musculus [4]
  Activity: 180.3
Mus musculus [5]
  Activity: 308.13
Mus musculus [6]
  inhibition in vivo at 100 mg/kg: 59%
Mus musculus [8]
  Activity: inactive
Mus musculus [11]
  Activity: inactive
Mus musculus [15]
  Activity: 300 mg/kg
Mus musculus [9]
  Activity: Not Active

## CCC1(C)CC(=O)NC1=O (stereo not drawn) [ETHOSUXIMIDE]
Mus musculus [1]
  Activity: Not Active
Mus musculus [2]
  Activity: inactive
Mus musculus [3]
  Activity: inactive
Mus musculus [7]
  Activity: 300 mg/kg
Mus musculus [8]
  Activity: inactive
Mus musculus [9]
  Activity: Not Active

## Cc1ccc(/C=C/c2nc3ccccc3c(=O)n2-c2nnc(-c3cccc(Cl)c3)s2)cc1
Mus musculus [12]
  Activity: 300 mg/kg
Mus musculus [1]
  Activity: Not Active
Mus musculus [2]
  Activity: inactive
Mus musculus [4]
  Activity: 128.94
Mus musculus [5]
  Activity: 298.67
Mus musculus [6]
  inhibition in vivo at 100 mg/kg: 65%
Mus musculus [7]
  Activity: 300 mg/kg
Mus musculus [8]
  Activity: inactive
Mus musculus [9]
  Activity: Not Active

## COc1ccc(/C=C/c2nc3ccccc3c(=O)n2-c2nnc(-c3cccc(Cl)c3)s2)cc1
Mus musculus [1]
  Activity: Not Active
Mus musculus [2]
  Activity: inactive
Mus musculus [3]
  Activity: inactive
Mus musculus [4]
  Activity: 110.45
Mus musculus [5]
  Activity: 292.39
Mus musculus [6]
  inhibition in vivo at 100 mg/kg: 66%
Mus musculus [11]
  Activity: inactive
Mus musculus [9]
  Activity: Not Active
Mus musculus [13]
  Activity: 300 mg/kg

## O=c1c2ccccc2nc(/C=C/c2ccccc2)n1-c1nnc(/C=C/c2ccccc2)s1
Mus musculus [2]
  Activity: inactive
Mus musculus [3]
  Activity: inactive
Mus musculus [4]
  Activity: 489.92
Mus musculus [5]
  Activity: 372.87
Mus musculus [8]
  Activity: inactive
Mus musculus [11]
  Activity: inactive
Mus musculus [15]
  Activity: 300 mg/kg
Mus musculus [9]
  Activity: Not Active

## O=C1NC(=O)C(c2ccccc2)(c2ccccc2)N1 [PHENYTOIN]
Mus musculus [19]
  Activity: 251.02
Mus musculus [20]
  Activity: 164.1
Mus musculus [21]
  inhibition in vivo at 25 mg/kg: 70%
Mus musculus [14]
  Activity: 100 mg/kg
Mus musculus [3]
  Activity: inactive
Mus musculus [11]
  Activity: inactive
Mus musculus [15]
  Activity: 100 mg/kg
Mus musculus [13]
  Activity: 30 mg/kg
Mus musculus [16]
  Activity: 30 mg/kg

## O=c1c2ccccc2nc(/C=C/c2ccccc2)n1-c1nnc(-c2ccc(Cl)cc2)s1
Mus musculus [12]
  Activity: 300 mg/kg
Mus musculus [1]
  Activity: Not Active
Mus musculus [4]
  Activity: 132.04
Mus musculus [5]
  Activity: 250.62
Mus musculus [6]
  inhibition in vivo at 100 mg/kg: 68%
Mus musculus [7]
  Activity: 300 mg/kg
Mus musculus [9]
  Activity: Not Active
Mus musculus [13]
  Activity: 100 mg/kg
Mus musculus [16]
  Activity: 100 mg/kg

## O=c1c2ccccc2nc(/C=C/c2ccccc2)n1-c1nnc(-c2ccccc2)s1
Mus musculus [22]
  Activity: Toxic
Mus musculus [1]
  Activity: Not Active
Mus musculus [4]
  Activity: 249.45
Mus musculus [5]
  Activity: 472.31
Mus musculus [6]
  inhibition in vivo at 100 mg/kg: 55%
Mus musculus [8]
  Activity: inactive
Mus musculus [11]
  Activity: inactive
Mus musculus [9]
  Activity: Not Active
Mus musculus [16]
  Activity: 30 mg/kg

From ChEMBL document CHEMBL1157208, “Synthesis and CNS depressant activity of some novel 3-[5-substituted 1,3,4-thiadiazole-2-yl]-2-styryl quinazoline-4(3H)-ones” (Eur J Med Chem, 2008)
